Experimental data as given in ChEMBL document CHEMBL4425130, “Macrocyclic Prodrugs of a Selective Nonpeptidic Direct Thrombin Inhibitor Display High Permeability, Efficient Bioconversion but Low Bioavailability” (J Med Chem, 2016).

Columns and labels:
[1] = Intrinsic clearance in Sprague-Dawley rat liver microsomes at 1 umol/L after 7 to 30 mins by LC-MS/MS method; format: ADME, Microsome; settings: read-out: CLH
Cytochrome P450 3A4 = Cytochrome P450 3A4 (Homo sapiens, UniProt P08684); assay: Inhibition of human CYP3A4; format: ADME
Chain of Cytochrome P450 3A4 (P08684 whole entry): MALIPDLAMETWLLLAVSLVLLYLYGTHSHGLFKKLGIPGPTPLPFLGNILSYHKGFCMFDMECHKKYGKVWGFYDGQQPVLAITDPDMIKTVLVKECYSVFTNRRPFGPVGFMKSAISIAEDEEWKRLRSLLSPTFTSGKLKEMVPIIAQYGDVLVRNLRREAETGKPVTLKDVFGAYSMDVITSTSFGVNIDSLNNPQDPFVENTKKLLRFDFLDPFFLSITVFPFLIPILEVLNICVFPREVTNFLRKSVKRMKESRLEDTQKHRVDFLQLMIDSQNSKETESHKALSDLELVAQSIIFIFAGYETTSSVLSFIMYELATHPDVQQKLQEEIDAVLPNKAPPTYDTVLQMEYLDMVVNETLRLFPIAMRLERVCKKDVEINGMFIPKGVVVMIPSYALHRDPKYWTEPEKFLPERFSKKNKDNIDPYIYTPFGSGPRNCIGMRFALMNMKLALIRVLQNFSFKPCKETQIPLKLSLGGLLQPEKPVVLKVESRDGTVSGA

Plasma = assay: Anticoagulant activity in human citrated plasma assessed as concentration required to double activated partial thromboplastin time after 3 mins by coagulation analyser; format: functional, cell-free; settings: 0.05 h
Rattus norvegicus = species: Rattus norvegicus; assay: Antithrombotic activity in rat caval vein thrombosis model assessed as prevention of venous thrombosis; format: functional, organism-based
Prothrombin = Prothrombin (Homo sapiens, UniProt P00734); assay: Inhibition of human alpha-thrombin using S-2366 as substrate after 40 mins
Serine protease 1 = Serine protease 1 (Homo sapiens, UniProt P07477); assay: Inhibition of human trypsin 1 using S-2222 as substrate preincubated for 300 secs followed by substrate addition measured after 40 mins
Chain of Serine protease 1 (P07477 whole entry): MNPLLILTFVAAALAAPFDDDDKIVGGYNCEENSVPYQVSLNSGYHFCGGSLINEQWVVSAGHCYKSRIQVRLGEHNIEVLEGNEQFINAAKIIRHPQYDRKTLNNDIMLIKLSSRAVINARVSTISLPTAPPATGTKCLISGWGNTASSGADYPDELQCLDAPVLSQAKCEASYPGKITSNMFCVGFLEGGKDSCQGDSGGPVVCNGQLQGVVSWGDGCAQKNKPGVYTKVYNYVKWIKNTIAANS
In short: (§1)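 Human proteases assayed at one substrate concentration with ten inhibitor concentrations at 37 °C, ≤1.3% DMSO, in an enzyme-specific Tris-HCl pH 7.4 buffer. Enzyme and inhibitor preincubated 300 s, then substrate added; absorbance read at 405 nm after 40 min. IC50 converted to Ki by IC50 = Ki(1+S/KM), using KM measured under assay conditions.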

[2] = Inhibition of human tissue factor/F7a using spectrozyme as substrate preincubated for 300 secs followed by substrate addition measured after 40 mins; in short: as §1
Coagulation factor IX = Coagulation factor IX (Homo sapiens, UniProt P00740); assay: Inhibition of human F9a using pefachrome F9a as substrate preincubated for 300 secs followed by substrate addition measured after 40 mins
Chain of Coagulation factor IX (P00740 47-191 limits assumed): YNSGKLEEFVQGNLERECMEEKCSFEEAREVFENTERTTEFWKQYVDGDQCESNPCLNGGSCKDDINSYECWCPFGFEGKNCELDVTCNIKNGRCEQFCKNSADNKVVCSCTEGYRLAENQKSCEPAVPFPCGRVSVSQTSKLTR
Chain of Coagulation factor IX (P00740 227-461 limits assumed): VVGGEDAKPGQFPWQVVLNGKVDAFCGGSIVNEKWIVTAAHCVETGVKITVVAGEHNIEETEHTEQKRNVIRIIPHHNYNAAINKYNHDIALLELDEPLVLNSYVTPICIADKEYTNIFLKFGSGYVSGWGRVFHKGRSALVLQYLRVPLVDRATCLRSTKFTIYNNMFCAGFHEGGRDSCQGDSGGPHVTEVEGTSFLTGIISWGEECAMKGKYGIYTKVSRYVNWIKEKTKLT

Coagulation factor X = Coagulation factor X (Homo sapiens, UniProt P00742); assay: Inhibition of human F10a using S-2765 as substrate preincubated for 300 secs followed by substrate addition measured after 40 mins; in short: as §1
Chain of Coagulation factor X (P00742 41-179 limits assumed): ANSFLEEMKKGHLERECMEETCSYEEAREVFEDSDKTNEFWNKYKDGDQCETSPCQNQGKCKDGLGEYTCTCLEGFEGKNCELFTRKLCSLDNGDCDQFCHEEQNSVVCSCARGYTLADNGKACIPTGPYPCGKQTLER
Chain of Coagulation factor X (P00742 235-488 limits assumed): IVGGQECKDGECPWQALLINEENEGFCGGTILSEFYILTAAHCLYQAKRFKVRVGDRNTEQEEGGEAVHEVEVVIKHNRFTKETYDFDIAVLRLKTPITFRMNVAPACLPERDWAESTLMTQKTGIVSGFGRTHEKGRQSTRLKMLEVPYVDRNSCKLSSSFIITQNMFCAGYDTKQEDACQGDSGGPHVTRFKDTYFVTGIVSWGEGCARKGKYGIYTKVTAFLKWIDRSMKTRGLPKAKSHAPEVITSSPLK

Coagulation factor XI = Coagulation factor XI (Homo sapiens, UniProt P03951); assay: Inhibition of human F11a using S-2366 as substrate preincubated for 300 secs followed by substrate addition measured after 40 mins; in short: as §1
Chain of Coagulation factor XI (P03951 19-387 limits assumed): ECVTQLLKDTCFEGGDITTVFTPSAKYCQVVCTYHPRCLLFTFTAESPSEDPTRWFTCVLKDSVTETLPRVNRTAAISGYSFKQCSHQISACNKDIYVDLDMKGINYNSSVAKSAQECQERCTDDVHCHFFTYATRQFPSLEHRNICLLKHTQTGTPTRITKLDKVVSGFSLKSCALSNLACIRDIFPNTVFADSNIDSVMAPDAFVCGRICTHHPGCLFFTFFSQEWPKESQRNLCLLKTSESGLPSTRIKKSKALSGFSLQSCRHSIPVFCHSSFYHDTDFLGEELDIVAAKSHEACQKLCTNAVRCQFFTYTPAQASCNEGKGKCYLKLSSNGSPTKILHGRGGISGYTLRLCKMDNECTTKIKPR
Chain of Coagulation factor XI (P03951 388-625 limits assumed): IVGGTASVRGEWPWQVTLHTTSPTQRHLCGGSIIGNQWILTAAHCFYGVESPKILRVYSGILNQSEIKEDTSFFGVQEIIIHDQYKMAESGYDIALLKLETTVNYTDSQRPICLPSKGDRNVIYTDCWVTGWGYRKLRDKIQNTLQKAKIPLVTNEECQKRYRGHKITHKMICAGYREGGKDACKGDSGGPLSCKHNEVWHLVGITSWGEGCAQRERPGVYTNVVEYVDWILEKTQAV

Plasminogen = Plasminogen (Homo sapiens, UniProt P00747); assay: Inhibition of human plasmin using S-2366 as substrate preincubated for 300 secs followed by substrate addition measured after 40 mins; in short: as §1
Chain of Plasminogen (P00747 97-580 limits assumed): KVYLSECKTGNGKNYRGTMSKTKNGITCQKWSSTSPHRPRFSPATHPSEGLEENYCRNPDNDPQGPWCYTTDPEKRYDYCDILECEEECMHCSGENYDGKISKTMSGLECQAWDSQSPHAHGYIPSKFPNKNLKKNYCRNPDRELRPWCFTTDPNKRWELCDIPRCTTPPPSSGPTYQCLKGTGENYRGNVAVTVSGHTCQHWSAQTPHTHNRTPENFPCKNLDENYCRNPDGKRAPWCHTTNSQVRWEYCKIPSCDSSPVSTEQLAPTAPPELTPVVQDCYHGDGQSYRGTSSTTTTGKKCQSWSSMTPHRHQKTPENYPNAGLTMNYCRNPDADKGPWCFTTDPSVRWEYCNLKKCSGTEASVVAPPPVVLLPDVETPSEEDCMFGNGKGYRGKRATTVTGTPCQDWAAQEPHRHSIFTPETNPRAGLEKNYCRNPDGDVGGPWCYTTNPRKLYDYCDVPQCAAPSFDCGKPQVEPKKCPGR
Chain of Plasminogen (P00747 581-810 limits assumed): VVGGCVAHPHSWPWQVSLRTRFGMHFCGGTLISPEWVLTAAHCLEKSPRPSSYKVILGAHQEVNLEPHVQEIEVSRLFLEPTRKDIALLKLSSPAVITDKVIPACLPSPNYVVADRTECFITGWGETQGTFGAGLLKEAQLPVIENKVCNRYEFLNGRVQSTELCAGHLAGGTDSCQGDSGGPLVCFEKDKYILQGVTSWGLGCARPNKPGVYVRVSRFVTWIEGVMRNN

[3] = molecular target: Thrombin & trypsin (Homo sapiens) (UniProt P00734+P07477+P07478+P35030); assay: Selectivity ratio of Ki for human trypsin 1 to Ki for human alpha-thrombin; format: protein assay
Homo sapiens [4] = species: Homo sapiens; assay: Selectivity ratio of Ki for human tissue factor/F7a to Ki for human alpha-thrombin
Homo sapiens [5] = species: Homo sapiens; assay: Selectivity ratio of Ki for human F9a to Ki for human alpha-thrombin
Homo sapiens [6] = species: Homo sapiens; assay: Selectivity ratio of Ki for human F10a to Ki for human alpha-thrombin
Homo sapiens [7] = species: Homo sapiens; assay: Selectivity ratio of Ki for human F11a to Ki for human alpha-thrombin
Homo sapiens [8] = species: Homo sapiens; assay: Selectivity ratio of Ki for human plasmin to Ki for human alpha-thrombin
[9] = Solubility of the compound in phosphate buffer at pH 7.4 at 25 degC after 24 hrs by ultraperformance LC/MS/MS method
[10] = Apparent permeability across apical to basolateral side in human Caco2 cells at 10 uM after 45 to 120 mins by ultraperformance LC/MS/MS method; settings: Caco-2
[11] = Efflux ratio of apparent permeability across basolateral to apical over apical to basolateral side in human Caco2 cells at 10 uM after 45 to 120 mins by ultraperformance LC/MS/MS method; settings: Caco-2
[12] = Drug level in human hepatocytes treated with 25-Chloro-18-methyl-13,14,17,20,22,23-hexahydro-1H,7H-15,19-methano-8,12-(metheno)-4,6,2,14,15,22-benzodioxatetraazacyclopentacosine-3,7,21,28(1H,16H)-tetrone assessed as esterase-mediated compound formation at 4 uM after 40 mins by ultraperformance liquid chromatographic method; format: ADME, cell-based; settings: isolated protein
In short: (§2)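 Cryopreserved human hepatocytes at 10^6 viable cells/mL, thawed and pre-warmed 10 min at 37 °C. Compound added from CH3CN stock at 4 µM final. Incubated 40 min, then quenched in cold CH3CN, with compound-free incubations as blanks. Metabolites assigned by LC-MS product ion spectra.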

[13] = Drug level in human hepatocytes treated with 25-Chloro-5,18-dimethyl-13,14,17,20,22,23-hexahydro-1H,7H-15,19-methano-8,12-(metheno)-4,6,2,14,15,22-benzodioxatetraazacyclopentacosine-3,7,21,28(2H,16H)-tetrone assessed as esterase-mediated compound formation at 4 uM after 40 mins by ultraperformance liquid chromatographic method; format: ADME, cell-based; settings: isolated protein; in short: as §2
[14] = Drug level in rat hepatocytes treated with 25-Chloro-5,18-dimethyl-13,14,17,20,22,23-hexahydro-1H,7H-15,19-methano-8,12-(metheno)-4,6,2,14,15,22-benzodioxatetraazacyclopentacosine-3,7,21,28(2H,16H)-tetrone assessed as esterase-mediated compound formation at 4 uM after 40 mins by ultraperformance liquid chromatographic method; format: ADME, cell-based; settings: isolated protein
[15] = Drug level in human liver microsomes treated with treated with 25-Chloro-18-methyl-13,14,17,20,22,23-hexahydro-1H,7H-15,19-methano-8,12-(metheno)-4,6,2,14,15,22-benzodioxatetraazacyclopentacosine-3,7,21,28(1H,16H)-tetrone in presence of NADPH; format: ADME, Microsome
[16] = Drug level in human liver microsomes treated with treated with 25-Chloro-18-methyl-13,14,17,20,22,23-hexahydro-1H,7H-15,19-methano-8,12-(metheno)-4,6,2,14,15,22-benzodioxatetraazacyclopentacosine-3,7,21,28(1H,16H)-tetrone in absence of NADPH; format: ADME, Microsome
[17] = Drug level in human liver microsomes treated with treated with 25-Chloro-5,18-dimethyl-13,14,17,20,22,23-hexahydro-1H,7H-15,19-methano-8,12-(metheno)-4,6,2,14,15,22-benzodioxatetraazacyclopentacosine-3,7,21,28(2H,16H)-tetrone in presence of NADPH; format: ADME, Microsome
[18] = Drug level in human liver microsomes treated with treated with 25-Chloro-5,18-dimethyl-13,14,17,20,22,23-hexahydro-1H,7H-15,19-methano-8,12-(metheno)-4,6,2,14,15,22-benzodioxatetraazacyclopentacosine-3,7,21,28(2H,16H)-tetrone in absence of NADPH; format: ADME, Microsome
[19] = Clearance in Han Wistar rat at 0.5 umol/kg, iv by LC-MS/MS method; format: ADME, organism-based; settings: in vivo
In short: (§3)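 Male Han Wistar rats, cannulated in the carotid artery for sampling and the jugular vein for i.v. dosing, one week before the study (two days before for intraduodenal dosing). Single doses: 0.5 µmol/kg i.v., or 1 µmol/kg by gavage or intraduodenally. Vehicles were 5% mannitol in water or DMA:TEG:water (1:1:1). Plasma sampled up to 24 h and analysed by LC-MS/MS. Non-compartmental analysis; means of n=3, with F from mean AUCinf.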

[20] = Volume of distribution at steady state in Han Wistar rat at 0.5 umol/kg, iv by LC-MS/MS method; format: ADME, organism-based; settings: in vivo, read-out: Vdss; in short: as §3
[21] = Apparent terminal half life in Han Wistar rat at 0.5 umol/kg, iv by LC-MS/MS method; format: ADME, organism-based; settings: in vivo, read-out: betat1/2(app) (converted); in short: as §3
[22] = AUCinfinity in Han Wistar rat at 0.5 umol/kg, iv by LC-MS/MS method; format: ADME, organism-based; set-up: dose 0.5 umol/kg, time infinity, route intravenous; settings: in vivo; in short: as §3
[23] = Apparent terminal half life in Han Wistar rat at 1 umol/kg, po administered via gavage by LC-MS/MS method; format: ADME, organism-based; settings: in vivo, read-out: betat1/2(app) (converted); in short: as §3
[24] = AUCinfinity in Han Wistar rat at 1 umol/kg, po administered via gavage by LC-MS/MS method; format: ADME, organism-based; set-up: dose 1 umol/kg, time infinity, route oral; settings: in vivo; in short: as §3
[25] = Oral bioavailability in Han Wistar rat at 1 umol/kg administered via gavage by LC-MS/MS method; format: ADME, organism-based; settings: in vivo; in short: as §3
[26] = Cmax in Han Wistar rat at 1 umol/kg, po administered via gavage by LC-MS/MS method; format: ADME, organism-based; set-up: dose 1 umol/kg, route oral; settings: in vivo; in short: as §3
[27] = rat, isolated protein, 40 min, 4 µM
physchem = settings: 1-octanol/phosphate buffer, pH 7.4

CC1=C(CC(=O)NCc2cc(Cl)ccc2CN)C(=O)N(NCc2cccc(C(=O)O)c2)CC1
microsomal CLint at 1 µM [1]: < 15 µL/min/mg | IC50 (Cytochrome P450 3A4): > 50 µM | IC50 (Plasma): 1.2 µM | IC50 (Rattus norvegicus): 0.097 µM | Ki (Prothrombin): 0.0046 µM | Ki (Serine protease 1): > 5.4 µM | Ki [2]: > 33 µM | Ki (Coagulation factor IX): > 29 µM | Ki (Coagulation factor X): > 17 µM | Ki (Coagulation factor XI): > 19 µM | Ki (Plasminogen): > 19 µM | Ratio Ki [3]: > 1000 | Ratio Ki (Homo sapiens [4]): > 1000 | Ratio Ki (Homo sapiens [5]): > 1000 | Ratio Ki (Homo sapiens [6]): > 1000 | Ratio Ki (Homo sapiens [7]): > 1000 | Ratio Ki (Homo sapiens [8]): > 1000 | solubility at 24 h [9]: > 100 µM | Papp A→B at 10 µM [10]: 0.1 ×10⁻⁶ cm/s | efflux ratio at 10 µM [11]: 2.4 | Drug metabolism [12]: Metabolite_Detected | Drug metabolism [13]: Metabolite_Detected | Drug metabolism [14]: Metabolite_Detected | Drug metabolism [15]: Metabolite_Detected | Drug metabolism [16]: Metabolite_Detected | Drug metabolism [17]: Metabolite_Detected | Drug metabolism [18]: Metabolite_Detected | clearance [19]: 32.4 mL/min/kg | Vd [20]: 0.23 L/kg | half-life [21]: 21 min | AUC(0-inf) [22]: 0.258 µM·h | half-life [23]: 33.6 min | AUC(0-inf) [24]: 0.0025 µM·h | bioavailability [25]: 0.5% | Cmax [26]: 4 nM | Drug metabolism [27]: Metabolite_Detected | logD at 3 h (physchem): -0.5
